Screening data from PubChem BioAssay.
PGC1a acetyl inh = PGC1a acetylation modulation, inhibitor mode | U2OS PGC1a acetylation, AlphaScreen anti-acetyl-lysine; with virally co-expressed GCN5 acetyltransferase | inhibition, % at 15.6 µM | 350,000 compounds, 0.17% hits | AID 651687;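 active = every replicate shows inhibition of at least 40%; inconclusive = mean inhibition at least 40% but some replicate below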;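 also: 0% = neutral control wells and 100% = positive control wells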
SIRT5 block = blocks human SIRT5 desuccinylation of peptide; inhibition, % at 15 µM; 330,000 compounds, 1.1% hits; Purified SirT5, succinyl-peptide AMC, trypsin-coupled fluorescence; in the data active = inhibition above about 15%; inconclusive = no clear call, values can overlap the other calls
Target sequence (Q9NXA8 whole entry, looked up): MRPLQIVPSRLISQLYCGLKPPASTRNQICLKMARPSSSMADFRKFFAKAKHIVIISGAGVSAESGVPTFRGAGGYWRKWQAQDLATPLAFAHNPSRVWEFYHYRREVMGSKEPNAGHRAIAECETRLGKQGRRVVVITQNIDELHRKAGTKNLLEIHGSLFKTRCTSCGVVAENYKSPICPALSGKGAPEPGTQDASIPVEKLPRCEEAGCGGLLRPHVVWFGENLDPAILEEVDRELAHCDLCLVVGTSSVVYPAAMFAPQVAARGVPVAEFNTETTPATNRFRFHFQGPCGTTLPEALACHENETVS
C2C12 statin = suppressors of simvastatin-induced myotoxicity in C2C12 myotubes. ATP luminescence, 48 h; scaled: DMSO 0, geranylgeraniol control 100. rescue of ATP level, % at 7.49 µM. 330,000 compounds, 0.78% hits;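 active = mean ATP rescue above about 67%, or every replicate alone reaching that limit, limit read from the data, passing the limit was not always enough; inconclusive = no clear call, values can overlap the other calls; inactive = mean under the limit and some replicate under it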;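 also: myotubes were challenged with 10 µM simvastatin during compound exposure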
DENV2 CPE = protects cells from dengue virus 2 cytopathic effect; DENV2-infected cells, cytopathic effect rescue, plate reader; CPE inhibition, % at 9.99 µM; AID 651640; 350,000 compounds, 1.7% hits; in the data active = CPE inhibition above about 20%, passing the limit was not always enough; inconclusive = no clear call, values can overlap the other calls; tested in BHK-21 cells;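 also: 0% = median of neutral control wells and 100% = median of positive control wells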
S100A4 MyoIIA = inhibitors of human S100A4 binding to myosin IIA peptide | P26447 | S100A4/TAMRA-MyoIIA peptide fluorescence polarization | inhibition, % at 10.7 µM | 360,000 compounds, 0.14% hits | AID 652163;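 active = mean inhibition of at least 70% across replicates, with every replicate also reaching that level; inconclusive = mean inhibition reaches 70% but some replicates fall short; inactive = mean inhibition below 70%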
Target sequence (P26447 whole entry, looked up): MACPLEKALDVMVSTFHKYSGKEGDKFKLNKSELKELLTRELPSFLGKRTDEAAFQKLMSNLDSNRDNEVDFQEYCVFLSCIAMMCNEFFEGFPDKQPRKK
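Compound dosing: one dose per compound; test system: human S100A4 monomer with TAMRA-labelled myosin IIA peptide; probe or stimulus: TAMRA-labelled myosin IIA heavy-chain peptide probe, 5 nM; medium: HEPES buffer with Ca2+, pH 7.2; schedule: 5 min incubation before reading; benchmarks: neutral control DMSO, positive control TFP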
Starred values were filed as active, the others as inactive; ? = inconclusive; . = no result given. Shown are actives, neighbours in structure and some others; about 2.9% of the full set was active somewhere.

SMILES	PGC1a acetyl inh	SIRT5 block	C2C12 statin	DENV2 CPE	S100A4 MyoIIA
C[C@H](CO)N1C[C@H](C)[C@@H](CN(C)C(=O)Nc2cccc3ccccc23)Oc2ccc(NC(=O)Nc3ccccc3)cc2CC1=O	5	2	24	-7	-2
CC(C)CC1C(=O)N(Cc2cn(Cc3ccco3)nn2)CCS(=O)(=O)N1Cc1ccc(-c2ccc(F)cc2)cc1 (stereo unspecified)	-28	18*	-5	-1	-5
CCOC(=O)c1cc2ccc3ccccc3c2oc1=O	-4	24*	-1	1	1
COCC(=O)Nc1ccc2c(c1)C(=O)N(C)C[C@H](OC)[C@H](C)CN(Cc1ccccc1OC)[C@H](C)CO2	-3	1	-5	-4	14
CO[C@@H]1CN(C)C(=O)c2ccc(NS(=O)(=O)c3cccc(F)c3)cc2OC[C@@H](C)NC[C@H]1C	-7	7	-16	-5	3
CC(C)[C@H](NC(=O)c1ccccc1)C(=O)OCC(=O)c1ccc2c(c1)NC(=O)CO2	2	.	5	.	.
O=C1CN(S(=O)(=O)Cc2ccccc2)C[C@@H]2[C@@H](c3ccc(C#Cc4ccc(F)cc4)cc3)[C@@H](CO)N12	-32	3	.	0	-5
COc1ccccc1NC(=O)C(C)OC(=O)C1CCN(S(=O)(=O)c2ccccc2C(F)(F)F)CC1 (stereo unspecified)	-12	-3	4	54*	-3
C[C@H]1CN([C@@H](C)CO)C(=O)c2cccc(NC(=O)C3CC3)c2O[C@@H]1CN(C)C(=O)NC1CCCCC1	-3	6	-7	54*	4
CN(C)CCCNS(=O)(=O)c1ccc(NC2CCCCCC2)c([N+](=O)[O-])c1	.	29*	-15	-9	-2
COc1cccc(-c2ccc3c(c2)[C@H]2[C@H](CCN2C(=O)c2ccccc2F)[C@@H](CO)N3C)c1	0	.	-22	-5	.
C[C@H](CO)N1C[C@H](C)[C@H](CN(C)Cc2ccc(C(F)(F)F)cc2)Oc2c(NC(=O)c3nc4ccccc4s3)cccc2C1=O	-6	28*	6	-2	-9
CCC(=O)Nc1ccc2c(c1)C(=O)N(C)C[C@@H](OC)[C@H](C)CN(Cc1ccc(-c3ccccn3)cc1)[C@H](C)CO2	-5	5	17	-1	-15
COc1ccc(CN(C)C[C@H]2Oc3ccc(NC(=O)NC4CCCCC4)cc3CC(=O)N([C@@H](C)CO)C[C@@H]2C)cc1	2	4	-12	-7	9
Cc1ccc(NC(=O)COC(=O)c2ccc3c(c2)OCCO3)cc1S(=O)(=O)N1CCOCC1	-2	-2	.	1	-6
Cc1noc(C)c1NC(=O)N[C@@H]1CC[C@@H](CC(=O)N2CCCCC2)O[C@H]1CO	-2	0	3	-7	-7
COC(=O)c1cc(OC)c(OC)cc1NC(=O)Nc1cccc(C(C)=O)c1	5	2	114*	0	8
COc1ccccc1NC(=O)N1CC(=O)N2[C@H](CO)[C@H](c3ccc(-c4ccc(F)cc4)cc3)[C@@H]2C1	-3	3	.	-8	110*
COc1ccc(S(=O)(=O)Nc2ccc3c(c2)C(=O)N([C@H](C)CO)C[C@H](C)[C@H](CN(C)C(=O)c2ccncc2)OCCCC[C@H](C)O3)cc1	9	0	.	5	-1
COC(=O)c1cc(=O)n(Cc2ccco2)c(=Nc2ccc(F)c(Cl)c2)s1	.	2	6	-1	3
N#C[C@@H]1[C@H](c2ccccc2-c2ccccc2)[C@H](CO)N1C(=O)Cc1ccccc1	1	-8	.	5	-1
CCOC(=O)Cn1c(=O)c2c(nc3n2CCCN3Cc2ccccc2)n(C)c1=O	-9	-1	-4	2	2
CCCN1C[C@H](C)[C@@H](OC)CN(C)C(=O)c2cc(NS(=O)(=O)c3ccccc3)ccc2OC[C@H]1C	-2	31*	-2	16	-1
CCOc1ccc(C(=O)Nc2cc(NC(=O)c3ccc(OCC)c(Cl)c3)cc(C(=O)O)c2)cc1Cl	-1	15*	5	2	36
COc1ccc(-c2[nH]ncc2CNCC(C)(C)N2CCOCC2)cc1F	9	-2	88*	1	-2
CCCC(=O)Nc1ccc2c(c1)C(=O)N(C)C[C@H](OC)[C@H](C)CN(C)[C@H](C)CO2	2	-2	6	-7	4
